Screening data deposited in PubChem by several laboratories.
ROMK mod: human ROMK K+ channel modulation, primary screen; P48048; Tet-inducible ROMK, thallium flux fluorescence; actives lie on both sides; B-score at 10 µM; 2% of 130,000 active; AID 1918;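 active means signal ratio slope over the read window, or its plate-corrected B-score, at least 3 SD from the plate mean, either direction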;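 further: B-score of the F/F0 ratio slope over 7 to 12 s after thallium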
Calpain2 inh: blocks pig calpain II enzyme activity | purified calpain II, fluorogenic peptide substrate, 30 min | inhibition, % at 16 µM | 0.37% of 220,000 active | AID 1236;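 active means inhibition above about 50%, limit read from the data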
Cl transport mod: modulates chloride dependent transport by human KCC2. Q9H2X9. KCC2 cells, thallium flux FluoZin-2 fluorescence. B-score of Tl+ flux slope (higher = more flux/activation; lower = inhibition) at 10 µM. 2.2% of 190,000 active;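 active means thallium flux slope and its plate-corrected score both differing from the plate sample mean at a set confidence after two filtering rounds, in either direction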;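 further: slope of fluorescence scaled to starting intensity during 10 to 20 s after thallium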
Arbovirus anti: antivirals against arbovirus infection. arbovirus infection cell-based antiviral screen. 0.37% of 200,000 active. inhibition, % at 10 µM. AID 1251; in the data active means inhibition above about 30%
PKD1 kinase inh: blocks activity of human protein kinase D1. 0.056% of 200,000 active. PKD1 kinase fluorescence polarization assay. inhibition, % (no concentration beside the values); in the data active means inhibition above about 50%
Target sequence (Q15139 whole entry, looked up): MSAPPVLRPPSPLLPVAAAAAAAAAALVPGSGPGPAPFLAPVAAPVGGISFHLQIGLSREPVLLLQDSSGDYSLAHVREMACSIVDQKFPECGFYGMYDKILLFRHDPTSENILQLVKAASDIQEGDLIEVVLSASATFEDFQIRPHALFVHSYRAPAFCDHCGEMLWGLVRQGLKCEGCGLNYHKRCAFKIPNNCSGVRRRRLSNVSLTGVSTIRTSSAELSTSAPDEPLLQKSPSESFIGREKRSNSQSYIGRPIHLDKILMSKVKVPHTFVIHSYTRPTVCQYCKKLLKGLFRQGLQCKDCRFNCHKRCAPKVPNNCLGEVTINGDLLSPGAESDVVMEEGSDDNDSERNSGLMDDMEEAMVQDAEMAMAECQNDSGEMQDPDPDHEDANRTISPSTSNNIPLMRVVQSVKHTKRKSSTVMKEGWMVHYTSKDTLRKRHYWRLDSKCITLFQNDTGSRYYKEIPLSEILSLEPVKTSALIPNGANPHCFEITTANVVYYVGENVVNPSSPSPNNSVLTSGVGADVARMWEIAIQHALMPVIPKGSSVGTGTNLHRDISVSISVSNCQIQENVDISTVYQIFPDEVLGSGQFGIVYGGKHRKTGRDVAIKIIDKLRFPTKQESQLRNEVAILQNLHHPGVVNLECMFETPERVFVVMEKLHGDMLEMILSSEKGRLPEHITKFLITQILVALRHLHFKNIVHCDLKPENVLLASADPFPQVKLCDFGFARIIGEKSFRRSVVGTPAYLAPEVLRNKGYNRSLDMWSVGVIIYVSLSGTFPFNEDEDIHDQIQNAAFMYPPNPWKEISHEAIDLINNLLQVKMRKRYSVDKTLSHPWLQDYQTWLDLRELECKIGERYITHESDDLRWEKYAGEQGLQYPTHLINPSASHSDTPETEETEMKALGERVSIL
Mdm2 ligase inh: Mdm2 E3 ligase (human) inhibition; Q00987; cell-based MDM2 ubiquitination luciferase reporter, 2 h; 0 = plate control, 100 = twice control, blank-subtracted; signal enhancement, % at 5 µM; 0.11% of 210,000 active;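 active means signal enhancement of 30% or more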;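 further: luminescence tracks abundance of the self-degrading MDM2-luciferase fusion protein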
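Timing – 2 h compound exposure at 37 °C · Assay system – mammalian cells stably expressing self-ubiquitinating, self-degrading MDM2 E3–luciferase fusion · Amount – 2000 cells seeded into each well · Measure – % luminescence enhancement versus blank-corrected plate control mean · Measured by – SteadyLite luminescence, 15 min reagent step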
ROMK retest: human ROMK channel modulation, retest confirmation; ROMK thallium flux, fluorescence ratio; stronger effect = lower value; normalized thallium flux (F/F0 slope) at 10 µM; AID 1917; shares compounds with ROMK mod; 54% of 3,000 active;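 active means Flux at 10 µM at least 3 SD below or above vehicle control mean in one or both replicates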
Each line names hits and unclear results; the compound was inactive in the other large screens (follow-up assays come after a bar, where shown). An excerpt weighted towards active compounds, which were near 3.7% of everything screened.

CC(=O)[C@H]1CC[C@H]2[C@@H]3CCC4=CC(=O)CC[C@]4(C)[C@H]3CC[C@]12C	none (no result: ROMK mod, Mdm2 ligase inh) | ROMK retest 0.065
CCCNC(=S)N1CCN(C(c2ccccc2)c2ccccc2)CC1	ROMK mod -3.2 | ROMK retest inactive
COc1ccccc1OCCn1c(C(C)O)nc2ccccc21 (stereo unspecified)	ROMK mod -4.94 | ROMK retest 0.0657
O=C(CN1CCC(c2nc3ccccc3s2)CC1)NCc1ccccc1	ROMK mod -3 | ROMK retest inactive
CCCNC(=O)c1nnsc1S(=O)(=O)c1ccc(Cl)cc1	ROMK mod -4.9 | ROMK retest 0.047
O=C(Oc1ccc2c(c1)O/C(=C\c1ccncc1)C2=O)c1cccs1	none (no result: ROMK mod, Arbovirus anti, PKD1 kinase inh)
Cc1ccccc1-c1ncc(CN2CCN(C3CCCCC3)C(CCO)C2)cn1 (stereo unspecified)	none (no result: Cl transport mod)
COc1ccc(OCC(=O)Nc2ccccc2C(=O)N2CCOCC2)cc1	ROMK mod 3 | ROMK retest inactive
c1ccc(Cc2ccc(OCCCNC3CCCC3)cc2)cc1	none
COc1ccc(NC(=O)/C(Cl)=C(/Cl)S(=O)Cc2ccccc2)cn1 (stereo unspecified)	ROMK mod -3.5 (no result: Cl transport mod) | ROMK retest 0.047
CCOC(=O)C1(CCOc2ccccc2)CCN(Cc2cccn2-c2ncccn2)CC1	ROMK mod -3.7 (no result: Cl transport mod) | ROMK retest inconclusive
Cc1nc2ccccc2nc(=O)c1NNc1ccccc1	ROMK mod 6.4 (no result: Mdm2 ligase inh) | ROMK retest inconclusive
O=C1NN(c2ccccc2)C(=O)/C1=C\c1ccc(-c2cc([N+](=O)[O-])ccc2O)o1	none (no result: ROMK mod, Cl transport mod) | ROMK retest 0.0538
CN1CCN(Cc2c(O)ccc3cc(-c4ccccn4)c(=O)oc23)CC1	ROMK mod -3.3 | ROMK retest 0.059
COC(=O)CCN(C(=O)c1ccc(N2CCCCC2)c([N+](=O)[O-])c1)c1ccccn1	ROMK mod -2.1 | ROMK retest 0.067
O=S(=O)(Cc1cc(NCc2ccccc2)nc(-c2ccccn2)n1)c1ccccc1	none (no result: ROMK mod)
O=C(O)c1ccccc1-c1nc2cc(Cl)ccc2c(=O)n1O	ROMK mod -3.21 | ROMK retest 0.0682
Cc1ccc(-c2nn3c(C)nnc3s2)cc1NCc1c(F)cccc1Cl	none (no result: ROMK mod) | ROMK retest inactive
O=C(O)c1ccccc1C(=O)c1ccc(N2CCCC2)c([N+](=O)[O-])c1	none
COc1ccc(C2(O)CCN(C(=O)c3ccc4c(c3)OCO4)CC2)cc1	none (no result: ROMK mod)
CC1CCCCC1NC(=O)/C(C#N)=C/c1ccc(F)c(F)c1 (stereo unspecified)	ROMK mod -3 | ROMK retest 0.05
O=C(CNC(=O)c1cccs1)N/N=C/c1c[nH]c2ccccc12	none
CCOC(=O)c1c(C)oc2ccc(NS(=O)(=O)c3ccc4c5c(cccc35)C(=O)N4)cc12	ROMK mod -3 | ROMK retest inactive
O=C1N/C(=C\c2ccc(O)cc2)C(O)=C1C=NCc1ccccc1	ROMK mod 2.13 | ROMK retest inactive
O=C(CSc1nc2c(c(=O)n1-c1ccccc1)SCC2)NCC1CCCO1 (stereo unspecified)	none (no result: Arbovirus anti, PKD1 kinase inh)
COc1ccc(Nc2nc(C(=O)NCCCN3CCOCC3)cs2)cc1	none (no result: Cl transport mod)
N#CC(C#N)=C1C=CC=CN1/C(=C\c1ccccc1Cl)C(=O)c1ccccc1	ROMK mod -5.58 | ROMK retest 0.0411
Cc1c(NC2(C#N)CCCCC2)c(=O)n(-c2ccccc2)n1C	none (no result: Cl transport mod)
O=C(O)CCN(CCC(=O)O)c1nnc(SCc2ccccc2)s1	none (no result: Mdm2 ligase inh)
CC1(C)Cc2cccc(OCC(=O)Nc3ccccc3N3CCOCC3)c2O1	none (no result: Cl transport mod)
COc1ccccc1C(=O)c1cc2ccc(O)cc2oc1=O	none (no result: ROMK mod)
CCOC(=O)c1cnc2ccc(OC)cc2c1NCCc1ccc(OC)c(OC)c1	ROMK mod -4.12 | ROMK retest 0.0552
COC(=O)CSc1[nH]c2ccccc2c1[N+](=O)[O-]	none (no result: ROMK mod, Arbovirus anti, PKD1 kinase inh, Mdm2 ligase inh)
Cc1ccc(/C=N/n2c(COc3ccccc3)n[nH]c2=S)o1	none
